Laboratory results: ChEMBL document CHEMBL1139831, “The influence of modifications in imide fragment structure on 5-HT(1A) and 5-HT(7) receptor affinity and in vivo pharmacological properties of some new 1-(m-trifluoromethylphenyl)piperazines” (Bioorg Med Chem, 2007)

Legend:
Mus musculus [1] = experiment: Effect on locomotor activity in Swiss Albino mouse assessed as number of crossings in 6 mins at 20 mg/kg administered 30 mins before the test; type: functional
Summary of the method: (§1)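 Male Albino Swiss mice given compound ip (1% Tween 80, 10 ml/kg) 30 min before placement singly in plastic cages in a multichannel photobeam activity monitor; ambulation crossings counted over the first 6 min and over a 30 min session. n = 9-10 per group; ANOVA then Dunnett's test.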

Mus musculus [2] = experiment: Effect on locomotor activity in Swiss Albino mouse assessed as number of crossings in 30 mins at 20 mg/kg administered 30 mins before the test; type: functional; summary of the method: as §1
Mus musculus [3] = experiment: Effect on locomotor activity in Swiss Albino mouse assessed as number of crossings in 30 mins at 10 mg/kg administered 30 mins before the test; type: functional; summary of the method: as §1
Mus musculus [4] = experiment: Antidepressant activity in Swiss Albino mouse assessed as immobility time during final 4 mins of 6 mins session at 10 mg/kg administered 30 mins before the test by forced-swimming test; type: functional
Summary of the method: (§2)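 Male Albino Swiss mice (24–28 g), compound given ip in 1% aqueous Tween 80 (10 ml/kg), 30 min before test. Mouse placed singly in glass cylinder (25 cm high, 10 cm diameter) holding 6 cm water at 23–25 °C for 6 min; immobility (floating, only small head-keeping movements) timed over last 4 min. n = 9-10 per group; one-way ANOVA then Dunnett's test.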

Mus musculus [5] = experiment: Antidepressant activity in Swiss Albino mouse assessed as immobility time during final 4 mins of 6 mins session at 20 mg/kg administered 30 mins before the test by forced-swimming test; type: functional; summary of the method: as §2
[6] = Displacement of [3H]prazosin from adrenergic alpha1 receptor in rat cortical membranes; type: cell membranes, Membrane
Summary of the method: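 Rat cortical membranes with [3H]-prazosin; phentolamine defines nonspecific binding. 7–9 drug concentrations in triplicate, at least three separate experiments; stopped by GF/B filtration with three ice-cold buffer washes, bound radioactivity by liquid scintillation counting; Ki from non-linear regression and Cheng-Prusoff equation.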

Mus musculus [7] = organism: Mus musculus; settings: Swiss Albino, 5 mg/kg
Mus musculus [8] = organism: Mus musculus; settings: Swiss Albino, 2.5 mg/kg
Mus musculus [9] = organism: Mus musculus; settings: Swiss Albino, 5 mg/kg; remark: listed apart in the source
Rattus norvegicus [10] = experiment: Effect on lower lip retraction in Wistar rat at 0.1 mg/kg; type: functional
Summary of the method: (§3)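 Male Wistar rats (290–310 g) dosed ip in 1% Tween 80 (2 ml/kg), caged singly; lower lip retraction scored 15, 30 and 45 min after dosing as 0 (incisors not visible), 0.5 (partly) or 1 (completely visible), totals up to 3 per rat. n = 6 per group; one-way ANOVA followed by Dunnett's test.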

[11] = target: T1, 5-hydroxytryptamine receptor 1A (Rattus norvegicus, UniProt P19327); experiment: Displacement of [3H]8-OH-DPAT from 5HT1A in rat hippocampal membranes; type: cell membranes, Hippocampus, Membrane
T1 sequence (P19327 whole entry): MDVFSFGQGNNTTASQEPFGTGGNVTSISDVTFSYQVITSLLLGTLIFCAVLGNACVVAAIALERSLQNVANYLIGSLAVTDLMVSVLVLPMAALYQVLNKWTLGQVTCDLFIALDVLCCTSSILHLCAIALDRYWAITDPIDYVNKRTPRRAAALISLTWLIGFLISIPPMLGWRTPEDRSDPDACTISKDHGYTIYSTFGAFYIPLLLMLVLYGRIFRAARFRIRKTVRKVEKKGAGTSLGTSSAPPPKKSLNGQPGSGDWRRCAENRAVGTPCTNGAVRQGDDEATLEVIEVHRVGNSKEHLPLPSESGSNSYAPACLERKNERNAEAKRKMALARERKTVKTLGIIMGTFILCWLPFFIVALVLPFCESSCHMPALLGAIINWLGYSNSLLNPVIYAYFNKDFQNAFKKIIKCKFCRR
Summary of the method: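 Rat hippocampal membranes, [3H]-8-OH-DPAT as radioligand, 5-HT defining nonspecific binding. 7–9 drug concentrations run in triplicate, at least three separate experiments. Filtration through GF/B filters with three ice-cold buffer washes, scintillation counting. Ki from non-linear regression of binding isotherms via Cheng-Prusoff equation.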

Mus musculus [12] = experiment: Effect on locomotor activity in Swiss Albino mouse assessed as number of crossings in 30 mins at 0.3 mg/kg administered 30 mins before the test; type: functional; summary of the method: as §1
Mus musculus [13] = experiment: Effect on locomotor activity in Swiss Albino mouse assessed as number of crossings in 6 mins at 0.3 mg/kg administered 30 mins before the test; type: functional; summary of the method: as §1
Mus musculus [14] = organism: Mus musculus; settings: Swiss Albino, 5 mg/kg; remark: listed apart in the source
Mus musculus [15] = organism: Mus musculus; settings: Swiss Albino, 2.5 mg/kg; remark: listed apart in the source
Mus musculus [16] = organism: Mus musculus; settings: Swiss Albino, 5 mg/kg; remark: listed apart in the source
Rattus norvegicus [17] = experiment: Effect on lower lip retraction in Wistar rat at 0.3 mg/kg; type: functional; summary of the method: as §3
Mus musculus [18] = organism: Mus musculus; settings: Swiss Albino, 5 mg/kg; remark: listed apart in the source
D(2) dopamine receptor = D(2) dopamine receptor (Rattus norvegicus, UniProt P61169); experiment: Displacement of [3H]spiperone from dopamine D2 receptor in rat striatal membranes; type: cell membranes, Membrane
Summary of the method: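 Competition binding on rat striatal membranes using [3H]-spiperone, butaclamol for nonspecific binding; filtration through GF/B filters and scintillation counting. Run at two compound concentrations, each in triplicate, and affinity expressed as estimated Ki.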

Mus musculus [19] = organism: Mus musculus; settings: Swiss Albino, 5 mg/kg; remark: listed apart in the source
Mus musculus [20] = experiment: Effect on locomotor activity in Swiss Albino mouse assessed as number of crossings in 30 mins at 1 mg/kg administered 30 mins before the test; type: functional; summary of the method: as §1
Rattus norvegicus [21] = experiment: Effect on lower lip retraction in Wistar rat at 1 mg/kg; type: functional; summary of the method: as §3
Mus musculus [22] = experiment: Effect on locomotor activity in Swiss Albino mouse assessed as number of crossings in 6 mins at 1 mg/kg administered 30 mins before the test; type: functional; summary of the method: as §1
[23] = target: 5-hydroxytryptamine receptor 7 (Homo sapiens, UniProt P34969); experiment: Displacement of [3H]5-CT from human 5HT7 expressed in HEK293 cells; type: cell-based
Summary of the method: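 HEK293 cells stably transfected with human 5-HT7(b) cDNA; membranes (10 µg protein) incubated 1 h at 37 °C in 50 mM Tris-HCl pH 7.4 with 4 mM MgCl2, 0.1 mM pargyline, 0.1% ascorbic acid, 0.5 nM [3H]-5-CT and 7–9 test concentrations in triplicate; 10 µM 5-HT defines nonspecific binding. GF/B filtration, scintillation counting; Ki via Cheng-Prusoff from ≥3 experiments.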

Rattus norvegicus [24] = experiment: Effect on 8-OH-DPAT-induced lower lip retraction in Wistar rat at 0.1 mg/kg; type: functional
Mus musculus [25] = experiment: Antidepressant activity in Swiss Albino mouse assessed as immobility time during final 4 mins of 6 mins session at 1 mg/kg administered 30 mins before the test by forced-swimming test; type: functional; summary of the method: as §2
Mus musculus [26] = experiment: Anxiolytic activity in Swiss Albino mouse assessed as number of punished crossings for 60 secs at 0.3 mg/kg administered 30 mins before the test by four-plate test; type: functional
Summary of the method: (§4)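 Male Albino Swiss mice dosed ip (1% aqueous Tween 80, 10 ml/kg) 30 min beforehand. Opaque box floored with four metal plates; 15 s free exploration, then each plate-to-plate crossing triggers a 0.5 s, 120 V floor shock, with no new shock for 3 s if running continues. Punished crossings counted over 60 s; n = 9-10, ANOVA plus Dunnett's test.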

Mus musculus [27] = organism: Mus musculus; settings: Swiss Albino, 2.5 mg/kg; remark: listed apart in the source
Mus musculus [28] = organism: Mus musculus; settings: Swiss Albino, 2.5 mg/kg; remark: listed apart in the source
Mus musculus [29] = experiment: Anxiolytic activity in Swiss Albino mouse assessed as number of punished crossings for 60 secs at 1 mg/kg administered 30 mins before the test by four-plate test; type: functional; summary of the method: as §4
Mus musculus [30] = experiment: Antidepressant activity in Swiss Albino mouse assessed as immobility time during final 4 mins of 6 mins session at 0.1 mg/kg administered 30 mins before the test by forced-swimming test; type: functional; summary of the method: as §2
Mus musculus [31] = experiment: Anxiolytic activity in Swiss Albino mouse assessed as number of punished crossings for 60 secs at 5 mg/kg administered 30 mins before the test by four-plate test; type: functional; summary of the method: as §4
Mus musculus [32] = experiment: Antidepressant activity in Swiss Albino mouse assessed as immobility time during final 4 mins of 6 mins session at 0.3 mg/kg administered 30 mins before the test by forced-swimming test; type: functional; summary of the method: as §2
Mus musculus [33] = experiment: Antidepressant activity in Swiss Albino mouse assessed as immobility time during final 4 mins of 6 mins session at 1.25 mg/kg administered 30 mins before the test by forced-swimming test; type: functional; summary of the method: as §2
Mus musculus [34] = experiment: Anxiolytic activity in Swiss Albino mouse assessed as number of punished crossings for 60 secs at 2.5 mg/kg administered 30 mins before the test by four-plate test; type: functional
Summary of the method: (§5)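 Male Albino Swiss mice (24–28 g), compound suspended in 1% aqueous Tween 80, given ip (10 ml/kg). Mouse placed in box with four metal floor plates, 15 s exploration, then floor electrified (120 V, 0.5 s) at each plate-to-plate crossing, no new shock for 3 s. Punished crossings counted over 60 s. n = 9-10/group; one-way ANOVA then Dunnett's test.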

Mus musculus [35] = experiment: Antidepressant activity in Swiss Albino mouse assessed as immobility time during final 4 mins of 6 mins session at 5 mg/kg administered 30 mins before the test by forced-swimming test; type: functional; summary of the method: as §2
Mus musculus [36] = experiment: Anxiolytic activity in Swiss Albino mouse assessed as number of punished crossings for 60 secs at 1.25 mg/kg administered 30 mins before the test by four-plate test; type: functional; summary of the method: as §5
Mus musculus [37] = experiment: Antidepressant activity in Swiss Albino mouse assessed as immobility time during final 4 mins of 6 mins session at 2.5 mg/kg administered 30 mins before the test by forced-swimming test; type: functional; summary of the method: as §2

Sequence of 5-hydroxytryptamine receptor 7 (P34969 whole entry): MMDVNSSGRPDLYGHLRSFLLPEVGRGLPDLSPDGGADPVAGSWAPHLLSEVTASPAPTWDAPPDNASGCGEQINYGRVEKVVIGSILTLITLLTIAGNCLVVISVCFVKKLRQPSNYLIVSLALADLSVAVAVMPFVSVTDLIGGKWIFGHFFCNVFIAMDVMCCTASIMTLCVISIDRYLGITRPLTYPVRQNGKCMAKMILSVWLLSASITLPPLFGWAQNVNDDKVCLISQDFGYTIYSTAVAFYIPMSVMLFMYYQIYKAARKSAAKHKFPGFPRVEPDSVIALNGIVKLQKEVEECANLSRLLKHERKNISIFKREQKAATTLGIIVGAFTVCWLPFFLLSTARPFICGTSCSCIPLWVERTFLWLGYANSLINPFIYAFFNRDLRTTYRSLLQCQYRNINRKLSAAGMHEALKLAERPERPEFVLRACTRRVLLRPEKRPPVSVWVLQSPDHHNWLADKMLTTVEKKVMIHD
Sequence of D(2) dopamine receptor (P61169 whole entry): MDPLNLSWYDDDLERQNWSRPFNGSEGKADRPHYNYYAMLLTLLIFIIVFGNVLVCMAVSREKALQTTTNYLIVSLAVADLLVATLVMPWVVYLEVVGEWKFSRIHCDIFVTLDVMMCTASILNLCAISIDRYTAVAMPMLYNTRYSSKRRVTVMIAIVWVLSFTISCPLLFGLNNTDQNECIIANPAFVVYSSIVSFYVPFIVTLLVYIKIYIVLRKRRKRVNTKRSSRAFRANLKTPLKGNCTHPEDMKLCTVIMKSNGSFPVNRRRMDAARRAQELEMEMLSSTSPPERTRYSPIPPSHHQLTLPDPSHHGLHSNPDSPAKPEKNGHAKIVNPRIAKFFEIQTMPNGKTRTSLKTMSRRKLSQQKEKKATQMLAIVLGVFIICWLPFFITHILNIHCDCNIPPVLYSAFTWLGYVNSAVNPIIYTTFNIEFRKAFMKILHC

Which results are given for `CN(C)CCCN1c2ccccc2CCc2ccccc21` [IMIPRAMINE]?
Activity (Mus musculus [1]): 314.9; Activity (Mus musculus [2]): 625.3; Activity (Mus musculus [3]): 876.8; Activity (Mus musculus [4]): 149.1 s; Activity (Mus musculus [5]): 107.8 s

For `O=C1CCCC(=O)N1C1CCC(N2CCN(c3cccc(C(F)(F)F)c3)CC2)CC1` (trans isomer), which Ki [6] is on record?
Its Ki is 0.085 µM.

What about the deltaT (Mus musculus [7]) of the same compound?
Its deltaT is -1.5 °C.

What about the deltaT (Mus musculus [8]) of the same compound?
The deltaT was -0.5 °C.

And the deltaT (Mus musculus [9])?
Its deltaT is -1.2 °C.

And the Activity (Rattus norvegicus [10])?
Its Activity is 1.3.

What about the Ki [11] of the same compound?
The Ki was 0.0026 µM.

What about the Activity (Mus musculus [12]) of the same compound?
The Activity was 537.7.

What about the Activity (Mus musculus [13]) of the same compound?
The Activity was 208.2.

And the deltaT (Mus musculus [14])?
Its deltaT is -1.3 °C.

What about the deltaT (Mus musculus [15]) of the same compound?
The deltaT was -0.3 °C.

What about the deltaT (Mus musculus [16]) of the same compound?
Its deltaT is -1.2 °C.

And the Activity (Rattus norvegicus [17])?
Its Activity is 2.4.

What about the deltaT (Mus musculus [18]) of the same compound?
The deltaT was -1.6 °C.

What about the Ki (D(2) dopamine receptor) of the same compound?
The Ki was greater than 5 µM.

And the deltaT (Mus musculus [19])?
The deltaT was -1.5 °C.

What about the Activity (Mus musculus [20]) of the same compound?
Its Activity is 374.3.

And the Activity (Rattus norvegicus [21])?
The Activity was 3.

What about the Activity (Mus musculus [22]) of the same compound?
Its Activity is 121.6.

And the Ki [23]?
The Ki was 1.2 µM.

What about the Activity (Rattus norvegicus [24]) of the same compound?
The Activity was 2.6.

And the Activity (Mus musculus [25])?
Its Activity is 77.7 s.

What about the Activity (Mus musculus [26]) of the same compound?
The Activity was 3.9.

And the deltaT (Mus musculus [27])?
The deltaT was -0.7 °C.

And the deltaT (Mus musculus [28])?
The deltaT was -0.5 °C.

What about the Activity (Mus musculus [29]) of the same compound?
Its Activity is 3.9.

And the Activity (Mus musculus [30])?
Its Activity is 128.3 s.

What about the Activity (Mus musculus [31]) of the same compound?
The Activity was 4.2.

What about the Activity (Mus musculus [32]) of the same compound?
Its Activity is 70.1 s.

Which Ki [6] does the source give for `CC1(C)CC(=O)N(C2CCC(N3CCN(c4cccc(C(F)(F)F)c4)CC3)CC2)C(=O)C1` (stereo not given) here?
Its Ki is 0.268 µM.

What about the Activity (Mus musculus [33]) of the same compound?
Its Activity is 150.4 s.

What about the Activity (Mus musculus [12]) of the same compound?
Its Activity is 630.1.

What about the Activity (Mus musculus [13]) of the same compound?
Its Activity is 212.

And the Activity (Mus musculus [34])?
The Activity was 4.6.

What about the Activity (Mus musculus [35]) of the same compound?
The Activity was 113.3 s.

What about the Activity (Mus musculus [36]) of the same compound?
Its Activity is 4.4.

And the Activity (Mus musculus [20])?
The Activity was 535.3.

What about the Activity (Mus musculus [37]) of the same compound?
The Activity was 98.2 s.

What about the Activity (Mus musculus [22]) of the same compound?
The Activity was 211.7.

What about the Ki [23] of the same compound?
Its Ki is 0.221 µM.

And the Activity (Mus musculus [31])?
Its Activity is 4.6.
